Measured values published in ChEMBL document CHEMBL4673226, “Development of 5-Aminopyrazole-4-carboxamide-based Bumped-Kinase Inhibitors for Cryptosporidiosis Therapy” (J Med Chem, 2019).
Values after ≈ are worked out from the molar mass of the structure shown. Active and inactive are the calls of the source. The calls are words filed in the database; no cut-off is given here.

Key:
[1] = Clearance in mouse at 25 mg/kg, po; assay type: ADME, organism-based; conditions: in vivo
HepG2 = test: Toxicity in human HepG2 cells; assay type: cell-based
[2] = Protein binding in human plasma by dialysis method
[3] = Solubility in pH 6.5 solution; conditions: buffer
[4] = Drug level in mouse fecus at 25 mg/kg, po; conditions: read-out: Drug uptake, in vivo
[5] = AUC in mouse at 25 mg/kg, po; assay type: ADME, organism-based; parameters: dose 25 mg/kg; conditions: in vivo
[6] = target: Proto-oncogene tyrosine-protein kinase Src (Homo sapiens, UniProt P12931); test: Inhibition of SRC (unknown origin); assay type: ADME
[7] = Toxicity in human CRL-8155 cells; assay type: cell-based
[8] = Protein binding in mouse plasma by dialysis method
[9] = Inhibition of Cryptosporidium parvum CDPK1 assessed as reduction in ATP consumption using BioSyntide-2 substrate incubated for 90 mins by luciferase reporter gene assay
Cryptosporidium parvum [10] = test: Antimicrobial activity against nano-luciferase-expressing Cryptosporidium parvum infected in IFN-gamma KO B6.129S7-Ifngtm1Ts/J mouse assessed as log reduction of infection at 60 mg/kg, po QD for 5 days beginning on day 6 post infection relative untreated control; conditions: time 5 day
[11] = Solubility in pH 2.0 solution; conditions: buffer
Cryptosporidium parvum [12] = test: Antimicrobial activity against nano-luciferase-expressing Cryptosporidium parvum infected in IFN-gamma KO B6.129S7-Ifngtm1Ts/J mouse assessed as log reduction of infection at 10 mg/kg, po BID for 5 days beginning on day 6 post infection relative untreated control; assay type: functional, organism-based; conditions: time 5.0 day
Cryptosporidium parvum [13] = test: Antimicrobial activity against nano-luciferase-expressing Cryptosporidium parvum infected in IFN-gamma KO B6.129S7-Ifngtm1Ts/J mouse assessed as log reduction of infection at 20 mg/kg, po BID for 5 days beginning on day 6 post infection relative untreated control; assay type: functional, organism-based; conditions: time 5.0 day
[14] = Toxicity in mouse assessed as induction of distress at 100 to 400 mg/kg, po; assay type: organism-based; conditions: in vivo, dose 100-400 mg/kg
[15] = Toxicity in mouse assessed as induction of organ abnormalities at 100 to 200 mg/kg, po QD for 7 days by histological analysis; assay type: organism-based; conditions: in vivo, 168 h, dose 100-200 mg/kg, time 7 day
[16] = Toxicity in mouse at 100 to 200 mg/kg, po QD for 7 days; assay type: organism-based; conditions: in vivo, 168 h, dose 100-200 mg/kg, time 7 day
[17] = Toxicity in mouse assessed as effect on CBC parameters by measuring lymphocytes counts at 100 mg/kg, po QD for 7 days by histological analysis (reference value: 4060 +/- 1266 ABS/uL); assay type: organism-based; conditions: in vivo, 168 h, time 7 day
[18] = Toxicity in mouse assessed as effect on CBC parameters by measuring lymphocytes counts at 200 mg/kg, po QD for 7 days by histological analysis (reference value: 4060 +/- 1266 ABS/uL); assay type: organism-based; conditions: in vivo, 168 h, time 7 day
[19] = Toxicity in mouse at 100 to 400 mg/kg, po; assay type: organism-based; conditions: in vivo, dose 100-400 mg/kg
[20] = Toxicity in mouse assessed as effect on CBC parameters by measuring white blood cell counts at 100 mg/kg, po QD for 7 days by histological analysis (reference value: […] +/- […] 10^3/uL); assay type: organism-based; conditions: in vivo, 168 h, time 7 day
[21] = Toxicity in mouse assessed as effect on CBC parameters by measuring white blood cell counts at 200 mg/kg, po QD for 7 days by histological analysis (reference value: […] +/- […] 10^3/uL); assay type: organism-based; conditions: in vivo, 168 h, time 7 day
[22] = Toxicity in mouse at 100 to 250 mg/kg, po; assay type: organism-based; conditions: in vivo, dose 100-250 mg/kg
How it was run: (§1)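 Escalating single oral doses were given to mice until toxicity signs appeared. Regimens were 100, 150, 200 and 250 mg/kg, and 150, 200, 300, 400 and 600 mg/kg. Escalation was limited by solubility in the dosing solution.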

[23] = Plasma concentration in mouse at 100 mg/kg, po QD for 7 days measured after 24 hrs by LC-MS/MS analysis; assay type: ADME, organism-based; conditions: time 7 day
How it was run: (§2)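 Multiple-dose oral tolerability study in mice at 100 or 250 mg/kg over 7 days. Plasma was taken 2 h after dose 2, before dose 3, 2 h after dose 5, and 24, 48 and 72 h after dose 7. Drug was quantified by LC-MS/MS. Blood and organs were collected after the final dose.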

[24] = Plasma concentration in mouse at 250 mg/kg, po QD for 7 days measured after 72 hrs by LC-MS/MS analysis
[25] = Toxicity in mouse at 100 mg/kg, po QD for 7 days; assay type: organism-based; conditions: in vivo, 168 h, time 7 day
[26] = Plasma concentration in mouse at 100 mg/kg, po QD for 7 days measured after 48 hrs by LC-MS/MS analysis; assay type: ADME, organism-based; conditions: time 7 day; how it was run: as §2
[27] = Plasma concentration in mouse at 100 mg/kg, po QD for 2 days measured after 2 hrs by LC-MS/MS analysis; assay type: ADME, organism-based; conditions: time 2 day; how it was run: as §2
[28] = Clearance in mouse at 10 mg/kg, po; assay type: ADME, organism-based; conditions: in vivo
[29] = Plasma concentration in mouse at 250 mg/kg, po QD for 7 days measured after 24 hrs by LC-MS/MS analysis
[30] = Toxicity in mouse assessed as effect on organ parameters at 100 to 250 mg/kg, po QD for 7 days by histological analysis; assay type: organism-based; conditions: in vivo, 168 h, dose 100-250 mg/kg, time 7 day
[31] = Toxicity in mouse assessed as induction of lethargy at 250 mg/kg, po QD for 7 days; assay type: organism-based; conditions: in vivo, 168 h, time 7 day
[32] = Plasma concentration in mouse at 100 mg/kg, po QD for 3 days measured on pre dose by LC-MS/MS analysis
[33] = Plasma concentration in mouse at 250 mg/kg, po QD for 5 days measured after 2 hrs by LC-MS/MS analysis
[34] = Plasma concentration in mouse at 250 mg/kg, po QD for 7 days measured after 48 hrs by LC-MS/MS analysis
[35] = Toxicity in mouse assessed as induction of lack of grooming at 250 mg/kg, po QD for 7 days; assay type: organism-based; conditions: in vivo, 168 h, time 7 day
[36] = Plasma concentration in mouse at 250 mg/kg, po QD for 3 days measured on pre dose by LC-MS/MS analysis
Cryptosporidium parvum [37] = test: Antimicrobial activity against nano-luciferase-expressing Cryptosporidium parvum infected in IFN-gamma KO B6.129S7-Ifngtm1Ts/J mouse assessed as log reduction of infection at 30 mg/kg, po QD for 5 days beginning on day 6 post infection relative untreated control; assay type: functional, organism-based; conditions: time 5.0 day
[38] = AUC in mouse at 10 mg/kg, po; assay type: ADME, organism-based; parameters: dose 10 mg/kg; conditions: in vivo
[39] = Plasma concentration in mouse at 250 mg/kg, po QD for 2 days measured after 2 hrs by LC-MS/MS analysis
Cryptosporidium parvum [40] = test: Antimicrobial activity against nano-luciferase-expressing Cryptosporidium parvum infected in IFN-gamma KO B6.129S7-Ifngtm1Ts/J mouse assessed as log reduction of infection at 15 mg/kg, po QD for 5 days beginning on day 6 post infection relative untreated control; assay type: functional, organism-based; conditions: time 5.0 day
[41] = Toxicity in mouse assessed as induction of distress at 100 to 250 mg/kg, po; assay type: organism-based; conditions: in vivo, dose 100-250 mg/kg; how it was run: as §1
[42] = Toxicity in mouse assessed as effect on CBC parameters at 100 to 250 mg/kg, po QD for 7 days; assay type: organism-based; conditions: in vivo, 168 h, dose 100-250 mg/kg, time 7 day
[43] = Toxicity in mouse assessed as effect on serum chemistry parameters at 100 to 250 mg/kg, po QD for 7 days; assay type: organism-based; conditions: in vivo, 168 h, dose 100-250 mg/kg, time 7 day
[44] = mouse, in vivo, po, 30 mg/kg, 96 h
[45] = Plasma concentration in mouse at 100 mg/kg, po QD for 5 days measured after 2 hrs by LC-MS/MS analysis; assay type: ADME, organism-based; conditions: time 5 day; how it was run: as §2
[46] = Plasma concentration in mouse at 100 mg/kg, po QD for 7 days measured after 72 hrs by LC-MS/MS analysis; assay type: ADME, organism-based; conditions: time 7 day; how it was run: as §2

Proto-oncogene tyrosine-protein kinase Src, sequence (P12931 2-536 limits assumed): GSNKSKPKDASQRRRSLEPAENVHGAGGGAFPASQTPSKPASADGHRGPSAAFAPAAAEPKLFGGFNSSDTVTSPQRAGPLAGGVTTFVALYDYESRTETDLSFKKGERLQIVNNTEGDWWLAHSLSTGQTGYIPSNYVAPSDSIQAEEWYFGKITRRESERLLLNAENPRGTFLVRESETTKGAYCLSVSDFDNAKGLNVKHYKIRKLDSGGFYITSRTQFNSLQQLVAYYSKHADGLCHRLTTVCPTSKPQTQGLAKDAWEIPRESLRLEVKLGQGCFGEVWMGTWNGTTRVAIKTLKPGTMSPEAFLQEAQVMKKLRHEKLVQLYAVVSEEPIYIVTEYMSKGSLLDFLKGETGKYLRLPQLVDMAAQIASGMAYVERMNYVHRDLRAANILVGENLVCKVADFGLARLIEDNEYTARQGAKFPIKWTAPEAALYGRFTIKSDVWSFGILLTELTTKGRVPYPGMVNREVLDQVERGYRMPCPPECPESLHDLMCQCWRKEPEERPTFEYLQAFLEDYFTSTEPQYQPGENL

CCOc1ccc2cc(-c3nn(C(C)(C)CO)c(N)c3C(N)=O)ccc2n1
CL/F [1]: 0.4 mL/min | Activity (HepG2): Non-Toxic | PPB [2]: 84% | solubility [3]: > 100 µM | concentration [4]: 0.41 µM | AUC [5]: 11412.6 µmol·min/L | IC50 [6]: > 10000 nM | Activity [7]: Non-Toxic | PPB [8]: 80% | IC50 [9]: 3.1 nM | FC (Cryptosporidium parvum [10]): 3.15 | solubility [11]: > 100 µM | Activity (Cryptosporidium parvum [12]): inactive | Activity (Cryptosporidium parvum [13]): inactive

CC(C)(CO)Cn1nc(-c2ccc3cc(OC4CC4)ccc3c2)c(C(N)=O)c1N
Activity (HepG2): Non-Toxic | Activity [14]: Non-Toxic | Activity [15]: Non-Toxic | Activity [16]: Non-Toxic | Activity [17]: 1194 abs/uL | Activity [7]: Non-Toxic | Activity [18]: 1301 abs/uL | Activity [19]: Non-Toxic | Activity [20]: 1.5 10^3 /uL | Activity [21]: 1.5 10^3 /uL

CC(C)(C)n1nc(-c2ccc3cc(OC4CC4)ccc3c2)c(C(N)=O)c1N
Activity [22]: Non-Toxic | concentration at 168 h [23]: 26.4 µM | Activity (HepG2): Non-Toxic | PPB [2]: 82% | solubility [3]: 65 µM (≈ 23.7 µg/mL) | concentration [4]: 0.42 µM | concentration at 168 h [24]: 0.7 µM | Activity [25]: Non-Toxic | IC50 [6]: > 10000 nM | concentration at 168 h [26]: 4.8 µM | concentration at 48 h [27]: 36.6 µM | CL/F [28]: 0.5 mL/min | concentration at 168 h [29]: 24.6 µM | Activity [7]: Non-Toxic | PPB [8]: 95% | Activity [30]: Non-Toxic | Activity [31]: Toxic | IC50 [9]: 4.3 nM | FC (Cryptosporidium parvum [10]): 3.52 | concentration at 72 h [32]: 19.9 µM | concentration at 120 h [33]: 72.2 µM | concentration at 168 h [34]: 2.3 µM | Activity [35]: Toxic | solubility [11]: 83 µM (≈ 30.2 µg/mL) | concentration at 72 h [36]: 36.1 µM | Activity (Cryptosporidium parvum [37]): Active | AUC [38]: 9098 µmol·min/L | concentration at 48 h [39]: 40.1 µM | Activity (Cryptosporidium parvum [40]): inactive | Activity [41]: Non-Toxic | Activity [42]: Non-Toxic | Activity [43]: Non-Toxic | Cmax [44]: 28.8 µM | concentration at 120 h [45]: 49.2 µM | concentration at 168 h [46]: 0.3 µM
